These results are taken from ChEMBL document CHEMBL5104216, “Fragment-Sized Thiazoles in Fragment-Based Drug Discovery Campaigns: Friend or Foe?” (ACS Med Chem Lett, 2022).

Data set [1] in a line: Redox activity of compound assessed as redox index at 10 uM measured by resazurin assay. In kind it is physicochemical. The gist of the method:
(§1)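 Free radicals formed by redox cycling with DTT detected with resazurin by fluorimetric read-out. Spectral interference checked.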
For orientation: Resazurin is reduced to fluorescent resorufin, in cell work by metabolically active cells.

Data set [2] has as its target UDP-N-acetylglucosamine 1-carboxyvinyltransferase (Escherichia coli K-12) (UniProt P0A749). The data set is described as follows: Inhibition of recombinant Escherichia coli MurA assessed as residual activity at 500 uM using UDP-N-acetylglucosamine as substrate preincubated for 30 mins followed by substrate addition and measured by malachite green based colorimetric assay relative to control. In a few lines: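 E. coli MurA at 500–625 μM with 30 min preincubation before substrate addition. Malachite green colorimetric read-out. Activity threshold was <50% residual activity.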

Data set [3] has as its target Replicase polyprotein 1ab (Severe acute respiratory syndrome coronavirus 2) (UniProt P0DTD1). The data set is described as follows: Inhibition of recombinant SARS-CoV-2 3CLpro expressed in Escherichia coli NiCo21(DE3) assessed as residual activity at 500 uM using DABCYL-KTSAVLQSGFRKME-EDANS as substrate preincubated for 30 mins followed by substrate addition and measured by FRET assay relative to control. The gist of the method:
(§2)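 Kinetic fluorescence read-out of cleavage of a FRET substrate carrying a DABCYL–EDANS pair. Compounds were tested at 500–625 μM, and <50% residual activity was taken as the activity threshold. To exclude false positives, absorbance at the excitation and emission wavelengths and autofluorescence of the compounds were measured.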

Data set [4] in a line: Redox activity of compound assessed as redox index at 100 uM in presence of 1 mM DTT measured by HRP-PR assay. It counts as physicochemical. The gist of the method:
(§3)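 H2O2 from redox cycling, with or without DTT, detected with horseradish peroxidase-phenol red (HRP-PR).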

Data set [5] has as its target Replicase polyprotein 1ab (Severe acute respiratory syndrome coronavirus 2) (UniProt P0DTD1). The data set is described as follows: Inhibition of recombinant SARS-CoV-2 3CLpro expressed in Escherichia coli NiCo21(DE3) assessed as residual activity at 500 uM using DABCYL-KTSAVLQSGFRKME-EDANS as substrate preincubated for 30 mins in presence of 1mM DTT followed by substrate addition and measured by FRET assay relative to control. In a few lines:
as §2

Data set [6] is described as follows: Aqueous stability of the compound at pH 7.4 measured after 60 mins by spectrophotometric analysis. It counts as physicochemical. The settings on record: buffer, pH 7.4, 1 h. The gist of the method: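 Followed by spectrophotometry as changes in the compound absorption spectrum over time in 50 mM Tris-HCl pH 7.4, 0.5 mM EDTA, read after 60 min in 96-well microplate format. Compounds with low absorbance were not evaluated.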

Data set [7] addresses UDP-N-acetylglucosamine 1-carboxyvinyltransferase (Escherichia coli K-12) (UniProt P0A749). The data set is described as follows: Inhibition of recombinant Escherichia coli MurA assessed as residual activity at 500 uM using UDP-N-acetylglucosamine as substrate and measured by malachite green based colorimetric assay relative to control. The gist of the method:
(§4)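 Screened at 500–625 μM with malachite green colorimetric read-out. Activity threshold was <50% residual activity.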

The nature of data set [8]: Redox activity of compound assessed as redox index at 100 uM measured by HRP-PR assay. It counts as physicochemical. The gist of the method: as §3
A short description of data set [9]: Redox activity of compound assessed as redox index at 100 uM measured by H2DCFDA assay. In kind it is physicochemical. In a few lines:
(§5)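 Reactive oxygen species, with or without the reducing agent TCEP, detected with the fluorescent probe H2DCFDA. Compound spectral interference (autofluorescence) checked under the assay conditions.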

Data set [10] in a line: Thiol reactivity of compound measured by TNB2- assay. In kind it is physicochemical. In a few lines:
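Reactivity toward the thiol surrogate TNB2– in a nonproteinaceous setting without TCEP. Reversibility tested by adding TCEP and checking that absorbance was restored.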

Data set [11] concerns Mycobacterium tuberculosis. The data set is described as follows: Inhibition of Mycobacterium tuberculosis MetAP1a assessed as residual activity at 625 uM using L-methionine 7-amido-4-methylcoumarin as fluorogenic substrate and measured by fluorescence based assay. The gist of the method:
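Kinetic fluorescence assay in which the enzyme hydrolyses L-methionine 7-amido-4-methylcoumarin to fluorescent 7-amino-4-methylcoumarin. Compounds were tested at 500–625 μM, and activity was called at <50% residual activity. Spectral interference was checked by measuring absorbance at the excitation and emission wavelengths and compound autofluorescence.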

A short description of data set [12]: Redox activity of compound assessed as redox index at 1 uM measured by resazurin assay. It counts as physicochemical. The gist of the method:
as §1

Data set [13] concerns the target UDP-N-acetylglucosamine 1-carboxyvinyltransferase (Escherichia coli K-12) (UniProt P0A749). The data set is described as follows: Inhibition of recombinant Escherichia coli MurA assessed as residual activity at 500 uM using UDP-N-acetylglucosamine as substrate preincubated for 30 mins in presence of 1 mM DTT followed by substrate addition and measured by malachite green based colorimetric assay relative to control.

Data set [14] deals with D-alanine--D-alanine ligase B (Escherichia coli K-12) (UniProt P07862). The data set is described as follows: Inhibition of recombinant Escherichia coli DdlB assessed as residual activity at 500 uM using D-alanine as substrate incubated for 20 mins and measured by malachite green based colorimetric assay relative to control. The gist of the method: as §4
Data set [15] in a line: Redox activity of compound assessed as redox index at 100 uM in presence of 100 uM TCEP measured by H2DCFDA assay. It counts as physicochemical. The gist of the method:
as §5

Sequence of UDP-N-acetylglucosamine 1-carboxyvinyltransferase (Escherichia coli K-12) (P0A749 whole entry): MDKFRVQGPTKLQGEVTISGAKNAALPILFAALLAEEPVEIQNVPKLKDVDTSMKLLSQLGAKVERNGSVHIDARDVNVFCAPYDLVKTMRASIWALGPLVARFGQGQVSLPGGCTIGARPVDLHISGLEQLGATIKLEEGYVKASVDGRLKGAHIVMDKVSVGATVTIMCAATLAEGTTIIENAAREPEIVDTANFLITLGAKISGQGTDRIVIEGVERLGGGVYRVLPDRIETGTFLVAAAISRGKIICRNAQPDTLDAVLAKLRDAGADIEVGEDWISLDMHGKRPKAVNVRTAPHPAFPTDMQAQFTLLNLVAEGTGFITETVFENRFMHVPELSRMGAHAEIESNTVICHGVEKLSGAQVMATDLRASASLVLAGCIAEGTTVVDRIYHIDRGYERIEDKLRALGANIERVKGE

Turning to `COC(=O)CC(=O)Nc1ncc(C#N)s1`, the Activity_index in data set [1] is reported as 1; in data set [4], 1; in data set [8], 1; in [9], 0.9; in [12] it was 0.9; in data set [15] it was 1. Moreover, the Activity in data set [2] is 5.8%; in data set [3], -4.7%; in [5], 86.3%; in data set [7] it was 29.7%; in data set [10], “Active”; in [11], 92.6%. Besides, the results for the Activity in data set [13] and in [14] were 112% and 88%, respectively. For the same molecule, the Stability entry in data set [6] was “Stable”.
On to `Cc1cnc(Br)s1`, for which the Activity_index in data set [1] came out at 1; in data set [4], 1; in [8] it was 1; in data set [9], 0.9; in [12] it was 0.9; in [15] it was 0.9. Moreover, the Activity in data set [2] is 8.2%; in data set [3] it was 19.8%; in [5], 79.1%; in [7], 45.2%; in data set [10], “Active”; in [11], 116%. The Activity in data set [13] stood at 105%; in data set [14], 77%.
Turning to `Nc1nc(C(=O)O)cs1`, the Activity_index was 1.1 in [1]; 1 in data set [4]; 1 in data set [8]; 2.1 in [9]; 1 in data set [12]; 1.6 in [15]. The Activity in [2] was 0%; in data set [3], 14.2%; in [5], 84.9%; in data set [7], 1.6%; in [10], “Active”; in data set [11] it was 155%. Besides, the Activity in data set [13] was found to be 107%; in data set [14], 96%.
As to `Brc1nncs1`, the Activity_index amounted to 0.9 in data set [1]; 1 in data set [4]; 1 in data set [8]; 1 in [9]; 0.9 in data set [12]; 1.2 in [15]. In addition, the Activity is 143% in data set [2]; 5.1% in [3]; 78.3% in data set [5]; 47% in [7]; “Active” in data set [10]; 106% in [11]. Also, the values for the Activity in [13] and in data set [14] were 114% and 93%, respectively.
With `Brc1cnc(Br)s1`, the Activity_index in data set [1] was determined as 0.9; in data set [4] it was 1; in [8], 1; in data set [9] it was 0.7; in data set [12] it was 0.9; in [15] it was 1. Moreover, the Activity in data set [2] was 0%; in data set [3], 17.1%; in data set [5], 79.9%; in [7], 13.1%; in [10], “Active”; in [11] it was 71.7%. Also, the Activity in [13] was 99%; in data set [14] it was 91%.
For the molecule `CC(C)(C)c1csc(N)n1`, the Activity_index in [1] worked out at 0.9; in data set [4] it was 1; in data set [8], 1; in [9] it was 1.1; in [12], 1.1; in data set [15], 0.5. The Activity in [2] is 3.5%; in data set [3], 13%; in [5] it was 79.1%; in data set [7] it was 5.7%; in data set [10], “Active”; in data set [11], 128%. Also, the Activity in data set [13] worked out at 106%; in data set [14], 94%.
Turning to `Nc1nnc(C(F)(F)F)s1`, the Activity_index in data set [1] came out at 1; in data set [4], 1; in data set [8], 1; in data set [9], 1; in [12], 0.9; in [15], 0.9. Also, the Activity worked out at 18% in [2]; 66.8% in [3]; 82.9% in data set [5]; 56.9% in [7]; 142% in [11]; 101% in [13]. The Activity in [14] is 100%. For the same molecule, the Stability result in data set [6] is on record as “Stable”.
In the case of `COC(=O)CC(=O)Nc1ncc(Br)s1`, the Activity_index came to 0.9 in data set [1]; 1 in data set [4]; 1 in data set [8]; 1.2 in [9]; 1 in [12]; 1 in data set [15]. Besides, the Activity worked out at 60.9% in data set [2]; 95.3% in [3]; 86% in data set [5]; 97.9% in data set [7]; 78.2% in data set [11]; 107% in data set [13]. Besides, the Activity in data set [14] amounted to 88%. In addition, the Stability result in [6] is recorded as “Stable”.
With `Nc1nccs1` [AMINOTHIAZOLE], the Activity_index in [1] came to 0.9; in data set [4], 1; in data set [8] it was 1; in [9] it was 0.8; in data set [12], 0.9; in [15], 0.9. Also, the Activity in [2] amounted to 39.7%; in data set [3] it was 86.1%; in data set [5], 82.5%; in data set [7] it was 88%; in [11] it was 94.6%; in [13] it was 105%. The Activity in data set [14] worked out at 95%. Also, in [6], the Stability result is “Stable”.
`Nc1ccc(S(=O)(=O)Nc2nccs2)cc1` [SULFATHIAZOLE]: the Activity_index was found to be 1 in [1]; 1 in data set [4]; 1 in data set [8]; 1.2 in [9]; 0.9 in [12]; 1.1 in data set [15]. For the same molecule, the Activity worked out at 82.3% in data set [2]; 71.7% in data set [3]; 74.2% in data set [5]; 96.5% in [7]; 94% in data set [11]; 100% in data set [13]. The Activity in [14] worked out at 94%. In data set [6], the Stability result was “Stable”.
Take `N#Cc1cnc(NC(=O)CC(=O)O)s1`: the Activity_index in [1] is given as 1; in data set [4], 1; in [8] it was 1; in [9], 0.7; in [12], 0.9; in [15], 0.8. Moreover, the Activity in data set [2] is 20.3%; in data set [3], 93.5%; in data set [5], 79.7%; in data set [7], 72.3%; in [11] it was 146%; in data set [13], 109%. Besides, the Activity in [14] stood at 96%. For the same molecule, in [6], the Stability entry is reported as “Stable”.
In the case of `NCCc1cn(Cc2cscn2)nn1`, the Activity_index in data set [1] turned out to be 0.9; in data set [4] it was 1; in [8], 0.9; in [9], 1.2; in data set [12] it was 1; in data set [15], 1.5. Further, the Activity in data set [2] is 0%; in data set [3], 87.2%; in [5], 87.4%; in data set [7], 28.1%; in data set [10] it was “Active”; in data set [11] it was 94%. Moreover, the Activity was found to be 110% in [13] and 82% in data set [14].
